ERAP1 HTS inh: human ERAP1 aminopeptidase inhibitors, primary screen, biochemical, single point, plate reader; Endoplasmic reticulum aminopeptidase 1 (Homo sapiens), Q9NZ08; recombinant ERAP1, Leu-AMC fluorescence, 60 min; inhibition, % at 10.7 µM; actives 0.15% (n = 340,000); AID 652197, 2013;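 active means mean replicate inhibition of at least 30%, or all replicates individually reaching that 30% level; inactive means mean below 30% and not every replicate reaching it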;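 further: 0% = neutral control wells and 100% = L-leucinethiol positive control wells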
S100A4 inh HTS: inhibitors of S100A4-myosin IIA peptide binding, primary screen, biochemical, fluorescence polarization, TAMRA-MyoIIA peptide. inhibition, % at 10.7 µM. actives 0.14% (n = 360,000). Protein S100-A4 (Homo sapiens), P26447;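 active means mean inhibition of at least 70% across replicates, with every replicate also reaching that level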
Target sequence (P26447 whole entry, looked up): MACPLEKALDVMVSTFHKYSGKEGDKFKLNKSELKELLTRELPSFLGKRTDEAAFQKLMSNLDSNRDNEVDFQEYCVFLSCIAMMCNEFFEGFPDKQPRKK
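incubation = readout 5 min after mixing, signal stable up to 60 min | system = S100A4 monomer protein | buffer or medium = HEPES pH 7.2 with CaCl2, KCl, NaCl, DTT, Triton | benchmarks = neutral control DMSO, positive control TFP | also added = fluorescent myosin IIA peptide, 5 nM | compound dosing = one concentration per compound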
miR122 inh: miR-122 Renilla sensor signal increase in Huh7, primary screen, miR-122 inhibitor project, cell-based, single point, plate reader | activation (reporter increase), % at 12.5 µM | actives 0.3% (n = 340,000) | Huh7 miR-122 Renilla luciferase sensor, 48 h; neutral wells = 0, positive control = 100 | AID 602342, 2012;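 active means mean replicate activation score at least 90 and every replicate individually at or above 90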;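 further: higher luciferase means less miR-122 activity so hits act as miR-122 inhibitors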
Rtt109 Vps75: inhibitors of C. albicans Rtt109/Vps75 HAT, primary screen, biochemical, ThioGlo CoA-SH fluorescence, plate reader; AID 540336, 2011; actives 0.16% (n = 330,000); Histone acetyltransferase RTT109 (Candida albicans (strain SC5314 / ATCC MYA-2876)), …; inhibition, % at 34.9 µM; purified Rtt109/Vps75, 4 h;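 active means inhibition of at least 50% in every replicate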
AF4-AF9 inh: inhibitors of AF4 peptide binding to AF9, primary screen, biochemical, AlphaScreen, biotin-AF4 peptide, FLAG-AF9, single point | inhibition, % at 10 µM | actives 0.47% (n = 350,000) | AID 651704, 2012;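 active means every replicate reaching a set inhibition limit, whatever the replicate mean, cut at about 25% in these data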;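 further: 0% = plate neutral control median and 100% = total signal loss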
Target sequence (P42568 whole entry, looked up): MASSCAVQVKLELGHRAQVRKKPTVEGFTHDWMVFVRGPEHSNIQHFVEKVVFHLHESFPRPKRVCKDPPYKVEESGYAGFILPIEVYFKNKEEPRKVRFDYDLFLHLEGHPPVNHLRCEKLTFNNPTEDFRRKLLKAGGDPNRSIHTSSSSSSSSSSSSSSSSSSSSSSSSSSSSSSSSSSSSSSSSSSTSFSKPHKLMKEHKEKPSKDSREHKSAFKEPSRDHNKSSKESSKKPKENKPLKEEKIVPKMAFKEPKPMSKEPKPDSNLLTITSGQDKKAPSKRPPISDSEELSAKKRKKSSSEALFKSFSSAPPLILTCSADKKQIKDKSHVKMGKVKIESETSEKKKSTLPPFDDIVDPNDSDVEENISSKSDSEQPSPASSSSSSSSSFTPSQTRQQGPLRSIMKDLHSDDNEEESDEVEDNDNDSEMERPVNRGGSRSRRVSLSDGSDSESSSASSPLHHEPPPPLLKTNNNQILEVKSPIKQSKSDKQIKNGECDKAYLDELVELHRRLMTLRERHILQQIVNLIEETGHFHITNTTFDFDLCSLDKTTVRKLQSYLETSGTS
Starred values were filed as active, the others as inactive; . = no result shown; [ ] = another dose, or the depositor's remark. A selection: hits, their analogues and other compounds. The true share with any hit is near 0.86%.

SMILES	ERAP1 HTS inh	S100A4 inh HTS	miR122 inh	Rtt109 Vps75	AF4-AF9 inh
O=C(C[C@H]1CC[C@@H]2[C@H](COC[C@@H](O)CN2Cc2nccs2)O1)NCc1ccccc1	-2.4	1.4	4.0[16.7 µM]	.	-0.8
C/C(=N\NC(=O)c1cc(-c2ccc(Br)s2)[nH]n1)c1ccncc1	3.4	-2.7	-5.6	7.2	-0.9
C[C@@H]1CN([C@H](C)CO)C(=O)c2cc(NC(=O)C3CCCCC3)ccc2O[C@@H]1CN(C)C(=O)Nc1ccccc1	2.5	1.3	-7.0[16.7 µM]	.	-13.4
Cc1cc(=O)oc2c(CN3CCCC3)c(O)c(Cl)cc12	114.5*	16.7	4.1	-12.0	-6.4
C[C@@H]1CCCCO[C@@H](CN(C)C(=O)c2ccccc2)[C@@H](C)CN([C@H](C)CO)C(=O)c2cc(NC(=O)NC3CCCCC3)ccc2O1	-3.2	-5.2	-2.0[16.7 µM]	.	-2.2
CC(C)NC(=O)N1[C@@H](CO)[C@@H](c2ccccc2)C12CN(C(=O)Cc1ccccc1)C2	-6.8	7.2	.	.	-22.0
COc1ccc(Cl)cc1NS(=O)(=O)c1ccc(OC)c(OC)c1	1.2	-1.9	36.3	-4.8	.
CCOCCCNc1nc2nc3ccc(C)cn3c(=O)c2cc1C(=O)NCC1CCCO1 (stereo unspecified)	57.3*	-6.0	.	-119.7	-2.8
C[C@@H]1CN([C@H](C)CO)C(=O)c2cccc(NC(=O)c3nc4ccccc4s3)c2O[C@H]1CN(C)C(=O)Nc1ccc(C(F)(F)F)cc1	-0.2	-25.1	2.6[16.7 µM]	.	2.7
C[C@H]1CCCCO[C@@H](CN(C)C(=O)CCCN(C)C)[C@@H](C)CN([C@@H](C)CO)C(=O)c2cc(NC(=O)c3ccccc3)ccc2O1	1.2	2.7	-1.4[16.7 µM]	.	-0.9
Cn1cnc(S(=O)(=O)N2CCCCN3[C@H](CO)[C@@H](c4ccc(-c5cccc(F)c5)cc4)[C@@H]3C2)c1	1.4	-2.8	2.2[16.7 µM]	.	-0.6
C[C@H]1CN([C@@H](C)CO)C(=O)c2c(c3ccccc3n2C)-c2ccccc2CO[C@H]1CN(C)Cc1ccc(Cl)c(Cl)c1	3.5	-0.5	.	.	0.9
CCCCCCCN1C=CC(=O)CC1	-3.0	0.8	-3.7	8.6	1.4
Cc1cc(-c2nn(-c3ccccc3F)cc2CN2CCN(c3ccncc3)CC2)c(C)s1	2.8	-17.9	-11.8	4.7	32.3*
O=C(Cc1ccncc1)Nc1ccc2c(c1)[C@H]1C[C@H](CC(=O)N3CCCCC3)O[C@@H](CO)[C@H]1O2	1.1	-5.1	-2.1[16.7 µM]	.	1.7
C(=N\Nc1nc2ccccc2[nH]1)/C1CCCCC1	-8.5	-0.4	.	-2.8	25.7*
Cc1occc1-c1nnc(SCC(=O)c2ccc(F)cc2)n1Cc1ccco1	.	.	-9.4	11.7	.
Cc1ccc(S(=O)(=O)N2CC[C@@H]3[C@@H](CO)Nc4ccc(C#Cc5ccccc5F)cc4[C@@H]32)cc1	.	.	-3.4[16.7 µM]	.	.
Cc1ccc2nc3c(cc(C(=O)NCC4CCCO4)c(=N)n3CCCOC(C)C)c(=O)n2c1 (stereo unspecified)	.	24.6	-3.3	13.2	-0.7
C#CCOCCOCCOCCNc1nc(N2CCN(C(=O)Cn3cc(CCCCN)nn3)CC2)nc(N2CCN(C(=O)[C@H]([C@@H](C)CC)n3cc(CCCCN)nn3)CC2)n1	-1.4	0.0	-6.9	2.8	25.5*
Nc1ncnc2c1ncn2C1OC(C(=O)NC2CC2)C(O)C1O (stereo unspecified)	-0.7	1.2	-3.2	5.5	48.4*
COc1cc(C(=O)CCN2CCC(c3ccccc3)C2)cc(OC)c1OC (stereo unspecified)	-3.0	-1.3	-0.1	94.7*	-1.7
O=C(c1ccccc1)N1CC2(C1)[C@H](c1ccccc1)[C@@H](CO)N2Cc1ccccn1	-1.3	106.6*	.	.	-3.7
CCCCC(CC)C1OCC(C[N+]2(C)CCOCC2)O1 (stereo unspecified)	83.1*	-5.3	-1.5	4.2	-3.2
COc1ccc(-c2ccc(C(=O)NCc3ccc(N4CCN(C)CC4)cc3)c3occc23)c(C)c1	4.7	-0.2	9.1	.	36.9*
SMILES	ERAP1 HTS inh	S100A4 inh HTS	miR122 inh	Rtt109 Vps75	AF4-AF9 inh
C=CCN=C1NN=C(c2ccc3c(c2)OCCO3)CS1	-3.1	-3.1	153.7*	2.5	-0.7
Cc1ccc(-c2nn(-c3ccccc3)cc2CO)cc1	-1.3	-1.4	-6.9	-3.0	6.2
CCOc1ccc(Br)cc1S(=O)(=O)Nc1ccc(Cl)c(S(=O)(=O)N(C)C)c1	.	.	-0.4	9.3	.
O=C(NC[C@@H]1CC[C@@H]2[C@@H](CN2S(=O)(=O)c2ccccc2[N+](=O)[O-])O1)C1CCOCC1	10.9	-3.6	.	.	28.0*
O=C(c1cccc(F)c1)N1CC[C@@H]2[C@@H](CO)Nc3ccc(-c4ccccc4)cc3[C@@H]21	0.0	-3.1	.	.	31.4*
CCC(=O)N1[C@@H]2c3ccc(-c4ccccc4F)c(=O)n3C[C@H]1[C@H](CO)[C@H]2C(=O)NC1CCCC1	-3.7	12.5	0.7[16.7 µM]	.	-1.0
O=C(Nc1nc(-c2nc3ccccc3s2)cs1)c1ccc(S(=O)(=O)N2CCOCC2)cc1	.	.	.	62.1*	.
C[C@@H]1CN([C@@H](C)CO)C(=O)c2cc(-c3ccc(C#N)cc3)cnc2O[C@H]1CN(C)CC1CCCC1	1.0	41.2	-11.7[16.7 µM]	.	0.0
CCNC(=O)C[C@H]1CC[C@@H]2[C@H](COc3ccc(NC(=O)c4ccc5c(c4)OCO5)cc3C(=O)N2C)O1	-0.5	-3.8	-8.0[16.7 µM]	.	-1.3
CO[C@H]1CN(C)C(=O)c2cc(NC(=O)C3CC3)ccc2OC[C@H](C)N(CC2CC2)C[C@@H]1C	0.9	-11.6	.	.	-1.8
COc1ccc(C)cc1Nc1n[n+](-c2ccccc2)c(-c2c(OC)ccc3ccccc23)s1	-2.2	-1.4	.	-26.3	40.4*
CC(C)n1c(O)c(N=NC(=O)CNC(=O)Cc2ccc(Cl)cc2)c2ccccc21	1.6	4.7	-0.3	7.7	8.0
COc1ccc2c3c([nH]c2c1)[C@@H](CO)N(C(=O)Nc1cccc(F)c1)CC31CCN(CC2CC2)CC1	-1.7	0.3	.	.	25.4*
CCCCNS(=O)(=O)c1ccc(OC)c(Cl)c1Cl	.	.	221.8*	-0.9	.
O=S(=O)(NCCC1=CCCCC1)c1ccccc1Br	-2.2	1.0	139.9*	37.8	-1.5
CC(=O)N1CCc2cc(Br)cc(S(=O)(=O)NCc3ccc(Cl)cc3)c21	0.4	-3.6	109.8*	9.1	0.7
COc1ccc(S(=O)(=O)Nc2ccc3c(c2)C(=O)N([C@H](C)CO)C[C@H](C)[C@H](CN(C)C(=O)NC2CCCCC2)OCCCC[C@H](C)O3)cc1	-0.8	3.6	-7.5[16.7 µM]	.	2.0
CN1CCc2cccc3c2[C@@H]1Cc1ccc(O)c(O)c1-3	.	16.6	-3.2	60.1*	25.8*

Compound activity from PubChem.
